Measurements from ChEMBL document CHEMBL3603751, “A new small molecule inhibitor of soluble guanylate cyclase” (Bioorg Med Chem, 2015).
Active and inactive are the calls of the source. No cut-off for these calls is given here.

How the values were obtained:
Bos taurus = organism: Bos taurus; test: Inhibition of bovine lung sGC using GTP as substrate assessed as inhibition of NO-stimulated cGMP formation at 100 uM preincubated with protein followed by NO addition measured after 2 mins by radioimmunoassay relative to control
In short: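 Purified bovine lung sGC (5 ng/ml) in 50 mM Tris, 0.3 mM MgCl, 100 μM EGTA, 0.045% BSA, 1000 units/mL SOD, pH 7.4, with 1 mM MgGTP at 37 °C. Compound (100 μM) added before DEA/NO (30 nM). Reaction ran 2 min, then aliquots were boiled in 50 mM Tris/4 mM EDTA. cGMP was quantified by [3H] radioimmunoassay.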

[1] = target: T1, Adenylate cyclase (Homo sapiens) (UniProt Q8NFM4+O60503+Q08828+P40145+O60266+O95622+O43306+Q08462+P51828); test: Inhibition of adenylyl cyclase (unknown origin); assay type: protein assay
Rattus norvegicus = organism: Rattus norvegicus; test: Inhibition of sGC in rat cerebellar slices assessed as inhibition of NMDA-induced cGMP production at 100 uM preincubated for 10 mins followed by phosphodiesterase inhibitor IBMX addition by radioimmunoassay
In short: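 Sagittal cerebellar slices 0.4 mm thick were cut from 10-day-old rats. Antagonists were added 10 min before IBMX (1 mM, 10 min preincubation). Slices were inactivated in boiling Tris–HCl (50 mM, pH 7.5) with EDTA (4 mM) and sonicated. Protein was measured by bicinchoninic acid and cGMP by radioimmunoassay.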

[2] = target: T1, Adenylate cyclase (Homo sapiens); test: Inhibition of forskolin-stimulated adenylyl cyclase (unknown origin)
[3] = target: Soluble guanylate cyclase (Homo sapiens) (UniProt Q02153+O75343+P33402+Q02108); test: Binding affinity to human recombinant sGC catalytic subunit by surface plasmon resonance analysis; assay type: protein-complex assay

Compound | inhibition (Bos taurus) | further results
Oc1cccc(Nc2nc3ccc(Cl)cc3nc2Nc2cccc(O)c2)c1 | inactive | 
O=[N+]([O-])c1ccc2nc(Nc3ccc(F)cc3)c(Nc3ccc(F)cc3)nc2c1 | inactive | 
Nc1ccc2nc(Nc3ccc(O)cc3)c(Nc3ccc(O)cc3)nc2c1 | inactive | 
N#Cc1ccc2nc(Nc3ccc(O)cc3)c(Nc3ccc(O)cc3)nc2c1 | inactive | 
N#Cc1ccc2nc(Nc3cccc(O)c3)c(Nc3cccc(O)c3)nc2c1 | inactive | 
Oc1ccc(Nc2nc3ccc(Cl)cc3nc2Nc2ccc(O)cc2)cc1 | inactive | 
O=[N+]([O-])c1ccc2nc(Nc3ccc(O)cc3)c(Nc3ccc(O)cc3)nc2c1 |  | inhibition [1]: inactive; inhibition (Rattus norvegicus): Active; inhibition [2]: inactive
CC(=O)Nc1ccc(Nc2nc3ccc([N+](=O)[O-])cc3nc2Nc2ccc(NC(C)=O)cc2)cc1 | inactive | 
CNC(=O)c1ccc2nc(Nc3cccc(O)c3)c(Nc3cccc(O)c3)nc2c1 |  | RU [3]: 9.6
COc1ccc(Nc2nc3ccc([N+](=O)[O-])cc3nc2Nc2ccc(OC)cc2)cc1 | inactive | 
CC(=O)Nc1cccc(Nc2nc3ccc([N+](=O)[O-])cc3nc2Nc2cccc(NC(C)=O)c2)c1 | inactive | 
